Measurements from ChEMBL document CHEMBL1811868, “Structure-activity relationship of 2-hydroxy-2-aryl-2,3-dihydro-imidazo[1,2-a]pyrimidinium salts and 2N-substituted 4(5)-aryl-2-amino-1H-imidazoles as inhibitors of biofilm formation by Salmonella Typhimurium and Pseudomonas aeruginosa” (Bioorg Med Chem, 2011).
pIC50: −log10 of the molar value. Calls of active or inactive are those of the source.

How the values were obtained:
Salmonella typhimurium [1] = assay: Antimicrobial activity against Salmonella Typhimurium ATCC 14028 assessed as inhibition of biofilm formation after 24 hrs by spectrophotometry; format: functional, organism-based, Salmonella enterica subsp. enterica serovar Typhimurium; details: Salmonella enterica, ATCC 14028, 24 h
In short: (§1)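 Static peg-lid biofilm prevention assay. Twofold serial dilutions in TSB diluted 1/20, 2–3 repeats per compound. Overnight S. Typhimurium ATCC14028 (LB-grown) or P. aeruginosa PA14 (TSB-grown) cultures were diluted 1:100, giving ~10^6 cells/well, then incubated 24 h at 25 °C without shaking. Pegs were PBS-washed, stained 30 min with 0.1% crystal violet, extracted with 30% acetic acid and read at OD570. IC50 was fitted from the concentration gradient.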

Salmonella typhimurium [2] = assay: Antimicrobial activity against Salmonella Typhimurium ATCC 14028 assessed as inhibition of planktonic cell growth at IC50 after 24 hrs by […]; format: functional, organism-based; details: Salmonella enterica subsp. enterica serovar Typhimurium
In short: (§2)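 Planktonic growth was followed by Bioscreen growth curves, not by crystal violet. Overnight cultures were diluted 1:200 in TSB 1/20 and received compound serially diluted in DMSO or EtOH, in triplicate, with solvent controls. Plates were shaken at 25 °C for at least 24 h, reading A600 every 15 min.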

Pseudomonas aeruginosa [3] = assay: Antimicrobial activity against Pseudomonas aeruginosa PA14 assessed as inhibition of biofilm formation after 24 hrs by spectrophotometry; format: functional, organism-based; details: PA14, 24 h; in short: as §1
Salmonella typhimurium [4] = assay: Antimicrobial activity against Salmonella Typhimurium ATCC 14028 assessed as inhibition of planktonic cell growth at 40 uM after 24 hrs by […]; format: functional, organism-based; details: Salmonella enterica subsp. enterica serovar Typhimurium; in short: as §2
Pseudomonas aeruginosa [5] = assay: Antimicrobial activity against Pseudomonas aeruginosa PA14 assessed as inhibition of planktonic cell growth at IC50 after 24 hrs by […]; format: functional, organism-based; in short: as §2
Pseudomonas aeruginosa [6] = assay: Antimicrobial activity against Pseudomonas aeruginosa PA14 assessed as inhibition of planktonic cell growth at 80 uM after 24 hrs by […]; format: functional, organism-based; in short: as §2
Salmonella typhimurium [7] = assay: Antimicrobial activity against Salmonella Typhimurium ATCC 14028 assessed as inhibition of planktonic cell growth at 80 uM after 24 hrs by […]; format: functional, organism-based; details: Salmonella enterica subsp. enterica serovar Typhimurium; in short: as §2
Salmonella typhimurium [8] = assay: Antimicrobial activity against Salmonella Typhimurium ATCC 14028 assessed as inhibition of planktonic cell growth at 20 uM after 24 hrs by […]; format: functional, organism-based; details: Salmonella enterica subsp. enterica serovar Typhimurium; in short: as §2
Pseudomonas aeruginosa [9] = assay: Antimicrobial activity against Pseudomonas aeruginosa PA14 assessed as inhibition of planktonic cell growth at 5 uM after 24 hrs by […]; format: functional, organism-based; in short: as §2
Pseudomonas aeruginosa [10] = assay: Antimicrobial activity against Pseudomonas aeruginosa PA14 assessed as inhibition of planktonic cell growth at 40 uM after 24 hrs by […]; format: functional, organism-based; in short: as §2
Pseudomonas aeruginosa [11] = assay: Antimicrobial activity against Pseudomonas aeruginosa PA14 assessed as inhibition of planktonic cell growth at 20 uM after 24 hrs by […]; format: functional, organism-based; in short: as §2

| SMILES | pIC50 (Salmonella typhimurium [1]) | pIC50 (Pseudomonas aeruginosa [3]) | growth inhibition (GI) (Salmonella typhimurium [2]) | growth inhibition (GI) (Salmonella typhimurium [4]) | growth inhibition (GI) (Pseudomonas aeruginosa [5]) | growth inhibition (GI) (Pseudomonas aeruginosa [6]) | growth inhibition (GI) (Salmonella typhimurium [7]) | growth inhibition (GI) (Salmonella typhimurium [8]) | growth inhibition (GI) (Pseudomonas aeruginosa [9]) | growth inhibition (GI) (Pseudomonas aeruginosa [10]) | growth inhibition (GI) (Pseudomonas aeruginosa [11]) |
| --- | --- | --- | --- | --- | --- | --- | --- | --- | --- | --- | --- |
| O[C@@]1(c2ccccc2)C[n+]2cccnc2N1C1CCCCC1 | 3.86 | 4.65 | Active |  | inactive | Active |  |  |  |  |  |
| CCCCNc1ncc(-c2ccc(OC)cc2)[nH]1 | 4.28 | 4.33 | inactive |  | inactive | inactive | inactive |  |  |  |  |
| c1ccc(-c2cnc(NC3CCCC3)[nH]2)cc1 | 4.28 | 4.47 | inactive |  | inactive |  | inactive |  |  | inactive |  |
| CCCCCCCCNc1ncc(-c2ccc(S(C)(=O)=O)cc2)[nH]1 | 4.38 | 5.51 | inactive |  | inactive |  | inactive |  |  |  | inactive |
| CNc1ncc(-c2ccc(F)cc2)[nH]1 | 3.99 | 4.60 |  |  | inactive |  |  |  |  | inactive |  |
| O[C@@]1(c2ccc(I)cc2)C[n+]2cccnc2N1Cc1ccccc1 | 4.44 |  | inactive | inactive |  |  |  |  |  |  |  |
| O=[N+]([O-])c1cccc(-c2cnc(NC3CCCCC3)[nH]2)c1 | 3.20 | 5.36 |  |  | inactive |  |  |  |  | inactive |  |
| O[C@@]1(c2ccccc2)C[n+]2cccnc2N1C1CCCCCCC1 | 4.23 | 4.31 | Active |  | Active | Active | Active |  |  |  |  |
| O[C@@]1(c2ccc(Cl)cc2)C[n+]2cccnc2N1C1CCCCC1 | 4.48 | 4.79 | Active |  | inactive | Active | Active |  |  |  |  |
| COc1ccc(-c2cnc(NC3CCCCC3)[nH]2)cc1 | 3.42 | 4.26 |  |  | inactive | inactive |  |  |  |  |  |
| CCCCCCCCNc1ncc(-c2cccc(Br)c2)[nH]1 | 4.35 | < 3.10 | inactive |  |  |  | inactive |  |  |  |  |
| Nc1ncc(-c2ccc(Cl)cc2)[nH]1 |  |  | inactive | inactive | inactive |  |  |  | inactive |  |  |
| O[C@@]1(c2ccc(Cl)cc2)C[n+]2cccnc2N1C1CCCC1 | 4.38 | 4.38 | Active |  | Active | Active | Active |  |  |  |  |
| CSc1ccc(-c2cnc(NC3CCCCC3)[nH]2)cc1 | 3.72 | 4.80 |  |  | inactive |  |  |  |  |  | inactive |
| O=[N+]([O-])c1ccc(-c2cnc(NC3CCCCC3)[nH]2)cc1 | 4.44 | 4.60 | inactive | inactive |  |  |  |  |  |  |  |
| CNc1ncc(-c2ccc([N+](=O)[O-])cc2)[nH]1 | 3.77 | 4.25 |  |  | inactive | inactive |  |  |  |  |  |

Continued, in another order:

| pIC50 (Salmonella typhimurium [1]) | pIC50 (Pseudomonas aeruginosa [3]) | SMILES | growth inhibition (GI) (Salmonella typhimurium [2]) | growth inhibition (GI) (Salmonella typhimurium [4]) | growth inhibition (GI) (Pseudomonas aeruginosa [5]) | growth inhibition (GI) (Pseudomonas aeruginosa [6]) | growth inhibition (GI) (Salmonella typhimurium [7]) | growth inhibition (GI) (Salmonella typhimurium [8]) | growth inhibition (GI) (Pseudomonas aeruginosa [9]) | growth inhibition (GI) (Pseudomonas aeruginosa [10]) | growth inhibition (GI) (Pseudomonas aeruginosa [11]) |
| --- | --- | --- | --- | --- | --- | --- | --- | --- | --- | --- | --- |
| 4.50 | 4.08 | CC(C)CN1c2nccc[n+]2C[C@@]1(O)c1ccc(Cl)cc1 | inactive | inactive |  |  |  |  |  |  |  |
| 5.70 | 6.05 | CC(C)CNc1ncc(-c2ccc(Cl)cc2)[nH]1 | inactive | Active | inactive |  |  | inactive | inactive |  |  |
| 5.31 | 5.92 | CC(C)CNc1ncc(-c2ccccc2)[nH]1 | inactive | inactive | inactive |  |  |  | inactive |  |  |
| 4.96 | 4.56 | CCCNc1ncc(-c2ccc(Cl)c(Cl)c2)[nH]1 | inactive |  |  |  |  | inactive |  |  |  |
| 4.93 | 4.69 | O=[N+]([O-])c1ccc(-c2cnc(NC3CCCC3)[nH]2)cc1 | inactive |  | inactive |  |  | inactive |  |  |  |
| 5.28 | 5.20 | CC(C)CN1c2nccc[n+]2C[C@@]1(O)c1ccc(Br)cc1 | inactive | Active | inactive |  |  |  |  | inactive |  |
| 5.66 | 6.15 | CCCCCNc1ncc(-c2ccc(Cl)c(Cl)c2)[nH]1 |  |  | inactive |  |  |  | inactive |  |  |
| 5.54 | 5.92 | CC(C)CNc1ncc(-c2ccc(Br)cc2)[nH]1 | inactive | Active | inactive |  |  | inactive | inactive |  |  |
| 4.55 | 4.12 | O[C@@]1(c2ccc(Cl)cc2)C[n+]2cccnc2N1C1CCCCCC1 | Active |  | Active | Active |  |  |  |  |  |
| 5.36 | 4.87 | Clc1ccc(-c2cnc(NC3CCCC3)[nH]2)cc1 | inactive | inactive | inactive |  |  |  |  | inactive |  |
| 5.42 | 4.64 | CC(C)CNc1ncc(-c2ccc([N+](=O)[O-])cc2)[nH]1 | inactive | inactive | inactive |  |  |  |  |  |  |
| 5.10 |  | CC(C)CN1c2nccc[n+]2C[C@@]1(O)c1ccc(Cl)c(Cl)c1 | inactive | Active |  |  |  |  |  |  |  |
| 5.24 | 5.10 | Clc1ccc(-c2cnc(NC3CCCC3)[nH]2)cc1Cl | inactive |  | inactive |  |  | inactive |  | inactive |  |
| 4.51 | 4.58 | Clc1ccc(-c2cnc(NCc3ccccc3)[nH]2)cc1 | inactive | inactive | inactive |  |  |  |  | inactive |  |
| 4.53 | 4.60 | CCCCN1c2nccc[n+]2C[C@@]1(O)c1ccc(Cl)cc1 | inactive | inactive | inactive |  |  |  |  | inactive |  |
| 4.60 | 4.50 | CCCCNc1ncc(-c2ccccc2)[nH]1 | inactive | inactive |  |  |  |  |  |  |  |
| 4.96 | 4.60 | CCCCCCCCNc1ncc(-c2ccc([N+](=O)[O-])cc2)[nH]1 | inactive |  |  |  | inactive |  |  |  |  |
| 4.81 | 4.97 | CCCCNc1ncc(-c2ccc(F)cc2)[nH]1 | inactive |  | inactive |  | inactive |  |  | inactive |  |
| 4.76 |  | O[C@@]1(c2ccc(F)cc2)C[n+]2cccnc2N1Cc1ccc2c(c1)OCO2 | inactive | inactive |  |  |  |  |  |  |  |
| 5.77 | 5.38 | CCCCCN1c2nccc[n+]2C[C@@]1(O)c1ccc(Br)cc1 | inactive | inactive | inactive |  |  |  |  | inactive |  |
| 4.72 | 5.43 | COc1cccc(CNc2ncc(-c3ccc([N+](=O)[O-])cc3)[nH]2)c1 | inactive | inactive | inactive |  |  |  |  | inactive |  |
| 5.25 | 5.17 | O[C@@]1(c2ccc(Cl)cc2)C[n+]2cccnc2N1C1CCCCCCCCCCC1 | Active |  | Active |  |  |  |  |  |  |
| 4.49 | 3.79 | CCCCCN1c2nccc[n+]2C[C@@]1(O)c1ccc(Cl)cc1 | inactive | inactive | Active |  |  |  |  |  |  |
